According to ChEMBL document CHEMBL3414540, “Synthesis, crystal structure and effect of indeno[1,2-b]indole derivatives on prostate cancer in vitro. Potential effect against MMP-9” (Eur J Med Chem, 2015):
≈ marks a conversion by molar mass, not a printed value. Calls of active or inactive are those of the source. No cut-off for these calls is given here.

Columns and labels:
[1] = (§1) Cytotoxicity against human PC3 cells after 72 hrs by XTT assay; format: functional, cell-based; conditions: PC-3, 72 h
Procedure, shortened: (§2)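 Compounds in DMSO (5-100 µg/ml, final DMSO <0.2%) were added for 72 h. XTT was then added (4 h, 37°C) and formazan read at 492 nm. IC50 is the 50% viability drop versus vehicle. Three experiments, five wells each, mean ± SEM.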

PC-3 [2] = experiment: as §1; format: functional, cell-based; procedure, shortened: as §2
LNCaP [3] = experiment: Cytotoxicity against human LNCAP cells after 72 hrs by XTT assay; format: functional, cell-based; procedure, shortened: as §2
[4] = (§3) Cytotoxicity against rat MAT-LyLu cells after 72 hrs by XTT assay; format: functional, cell-based; conditions: MAT-Ly-Lu; procedure, shortened: as §2
MAT-Ly-Lu = experiment: as §3; format: functional, cell-based; procedure, shortened: as §2
PC-3 [5] = experiment: Inhibition of EGF-induced cell migration of human PC3 cells at cytotoxic IC50 level incubated for 24 hrs in presence of EGF by light microscopy based wound healing assay; format: functional
Procedure, shortened: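 PC-3 cells (8×10^4 per well) were grown to confluence (48 h, 37°C) and the monolayer scratched with a pipette tip. After a PBS wash, compound in fresh medium was added with […] (1 pg/ml) for 24 h. Wound area was imaged at 0 and 24 h and expressed as % closure of the original wound. Three independent experiments, mean ± SEM.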

LNCaP [6] = experiment: Inhibition of cell invasion of human LNCAP cells pre-treated at cytotoxic IC50 level followed by further 18 hrs incubation by matrigel coated Boyden chamber assay; format: functional, cell-based
Procedure, shortened: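 LNCaP cells (1×10^5 cells/ml) were pretreated for 24 h, then seeded in serum-free medium onto a Matrigel-coated […] membrane over medium with 20% FBS (18 h, 37°C). Invaded cells were stained with calcein (4 µg/ml in HBSS, 1 h) and fluorescence read at 485/530 nm. Inhibition is relative to vehicle. Three independent experiments, mean ± SEM.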

[7] = target: Matrix metalloproteinase-9 (Homo sapiens) (UniProt P14780); experiment: Inhibition of MMP9 in human PC3 cells assessed as reduction in MMP-mediated gelatinolytic activity at cytotoxic IC50 level incubated for 24 hrs by zymography; format: cell-based; conditions: PC-3
Procedure, shortened: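 PC-3 cells at 80% confluence were washed with PBS and treated in serum-free medium (24 h, 37°C). Conditioned medium was mixed 0.75:0.25 with sample buffer lacking mercaptoethanol and run on 10% SDS gels copolymerized with gelatin (1 mg/mL). MMP-9 lysis zones were quantified as % activity relative to vehicle. Three experiments, mean ± SEM.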

[8] = Inhibition of clonogenic potential of human PC3 cells grown on semi-soft agar medium assessed as colony formation at cytotoxic IC50 level incubated for 2 weeks post dose by crystal violet staining based light microscopy relative to control; format: functional, PC-3; set-up: scale not given: the % may be the effect or the level left
Procedure, shortened: (§4)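 Cells (1×10^5) in RPMI with 20% FBS and 0.3% Noble agar were layered over a 0.6% agar/RPMI base, held 15 min at room temperature, then incubated 24 h at 37°C. Compound in 1 mL medium was added the next day. After 2 weeks, cells were stained with 0.01% crystal violet (18 h, 37°C). Colony number and relative size were scored by light microscopy against vehicle. Three independent experiments, mean ± SEM.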

LNCaP [9] = experiment: Inhibition of clonogenic potential of human LNCAP cells grown on semi-soft agar medium assessed as colony formation at cytotoxic IC50 level incubated for 2 weeks post dose by crystal violet staining based light microscopy relative to control; format: functional; set-up: scale not given: the % may be the effect or the level left; procedure, shortened: as §4
[10] = Inhibition of clonogenic potential of rat MAT-LyLu cells grown on semi-soft agar medium assessed as colony formation at cytotoxic IC50 level incubated for 2 weeks post dose by crystal violet staining based light microscopy relative to control; format: functional, MAT-Ly-Lu; set-up: scale not given: the % may be the effect or the level left; procedure, shortened: as §4
[11] = Inhibition of clonogenic potential of human PC3 cells grown on semi-soft agar medium assessed as relative colony size ratio at cytotoxic IC50 level incubated for 2 weeks post dose by crystal violet staining based light microscopy (reference value: 1 +/- 0.3); format: functional, PC-3; procedure, shortened: as §4
LNCaP [12] = experiment: Inhibition of clonogenic potential of human LNCAP cells grown on semi-soft agar medium assessed as relative colony size ratio at cytotoxic IC50 level incubated for 2 weeks post dose by crystal violet staining based light microscopy (reference value: 1 +/- 0.3); format: functional; procedure, shortened: as §4
[13] = Inhibition of clonogenic potential of rat MAT-LyLu cells grown on semi-soft agar medium assessed as relative colony size ratio at cytotoxic IC50 level incubated for 2 weeks post dose by crystal violet staining based light microscopy (reference value: 1 +/- 0.05); format: functional, MAT-Ly-Lu; procedure, shortened: as §4

Matrix metalloproteinase-9 (Homo sapiens), sequence (P14780 whole entry): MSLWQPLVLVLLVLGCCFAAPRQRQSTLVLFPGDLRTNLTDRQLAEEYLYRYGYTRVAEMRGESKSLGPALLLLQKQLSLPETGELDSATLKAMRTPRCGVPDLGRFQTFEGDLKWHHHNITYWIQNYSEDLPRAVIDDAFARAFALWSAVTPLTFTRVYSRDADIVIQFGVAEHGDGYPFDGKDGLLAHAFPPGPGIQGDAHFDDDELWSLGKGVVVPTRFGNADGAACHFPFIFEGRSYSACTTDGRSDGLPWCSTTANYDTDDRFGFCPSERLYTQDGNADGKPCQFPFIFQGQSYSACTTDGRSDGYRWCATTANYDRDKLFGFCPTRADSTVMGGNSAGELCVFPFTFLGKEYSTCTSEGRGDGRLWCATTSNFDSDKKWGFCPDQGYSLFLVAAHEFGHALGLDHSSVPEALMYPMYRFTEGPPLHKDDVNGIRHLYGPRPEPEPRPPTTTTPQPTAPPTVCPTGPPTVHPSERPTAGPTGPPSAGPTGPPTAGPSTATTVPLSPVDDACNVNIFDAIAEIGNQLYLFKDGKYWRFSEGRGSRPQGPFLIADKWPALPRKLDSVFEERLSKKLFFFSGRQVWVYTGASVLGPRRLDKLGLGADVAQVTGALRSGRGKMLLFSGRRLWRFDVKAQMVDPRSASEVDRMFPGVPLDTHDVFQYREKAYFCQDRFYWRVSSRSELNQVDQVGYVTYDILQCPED

Row | Structure (SMILES) | IC50 [1] [µg/mL] | IC50 (LNCaP [3]) [µg/mL] | IC50 [4] [µg/mL] | other results
1 | CC1(C)CC(=O)C2=C(C1)N(c1ccc(Cl)cc1)[C@@]1(O)c3ccccc3C(=O)[C@@]21O (racemic) | 76.6 (≈ 187 µM) | 66.2 (≈ 162 µM) | > 100 | inhibition (PC-3 [2]): Dose-dependent effect; inhibition (LNCaP [3]): Dose-dependent effect; inhibition (MAT-Ly-Lu): Dose-dependent effect
2 | O=C1CCCC2=C1[C@]1(O)C(=O)c3ccccc3[C@]1(O)N2c1ccc(Cl)cc1 (racemic) | 67.9 (≈ 178 µM) | 79.2 (≈ 207 µM) | > 100 | inhibition (PC-3 [2]): Dose-dependent effect; inhibition (LNCaP [3]): Dose-dependent effect; inhibition (MAT-Ly-Lu): Dose-dependent effect
3 | Cc1cc(N)c2ccccc2[n+]1CCCCCCCCCC[n+]1c(C)cc(N)c2ccccc21 [DEQUALINIUM] | 24.6 | 4.94 | 10.3 | inhibition (PC-3 [2]): Dose-dependent effect; inhibition (LNCaP [3]): Dose-dependent effect; inhibition (MAT-Ly-Lu): Dose-dependent effect
4 | COc1ccc(N2C3=C(C(=O)CCC3)[C@]3(O)C(=O)c4ccccc4[C@]23O)c(OC)c1 (racemic) | > 100 | > 100 | > 100 | 
5 | COc1ccc(N2C3=C(C(=O)CCC3)[C@]3(O)C(=O)c4ccccc4[C@]23O)cc1 (racemic) | > 100 | > 100 | > 100 | 
6 | COc1ccc(OC)c(N2C3=C(C(=O)CC(C)(C)C3)[C@]3(O)C(=O)c4ccccc4[C@]23O)c1 (racemic) | > 100 | > 100 | > 100 | 
7 | COc1ccc(N2C3=C(C(=O)CC(C)(C)C3)[C@]3(O)C(=O)c4ccccc4[C@]23O)c(OC)c1 (racemic) | > 100 | > 100 | > 100 | 
8 | Cc1ccccc1N1C2=C(C(=O)CCC2)[C@]2(O)C(=O)c3ccccc3[C@]12O (racemic) | > 100 | > 100 | > 100 | 
9 | COc1ccc(N2C3=C(C(=O)CC(C)(C)C3)[C@]3(O)C(=O)c4ccccc4[C@]23O)cc1 (racemic) | > 100 | > 100 | > 100 | 
10 | COc1cccc(N2C3=C(C(=O)CC(C)(C)C3)[C@]3(O)C(=O)c4ccccc4[C@]23O)c1 (racemic) | > 100 | > 100 | > 100 | 
11 | COc1ccc(OC)c(N2C3=C(C(=O)CCC3)[C@]3(O)C(=O)c4ccccc4[C@]23O)c1 | > 100 | > 100 | > 100 | 
12 | Cc1ccc(N2C3=C(C(=O)CCC3)[C@]3(O)C(=O)c4ccccc4[C@]23O)cc1C (racemic) | > 100 | > 100 | > 100 | 
13 | Cc1ccccc1N1C2=C(C(=O)CC(C)(C)C2)[C@]2(O)C(=O)c3ccccc3[C@]12O (racemic) | > 100 | > 100 | > 100 | 
14 | Cc1ccc(N2C3=C(C(=O)CCC3)[C@]3(O)C(=O)c4ccccc4[C@]23O)c(C)c1 (racemic) | > 100 | > 100 | > 100 | 
15 | COc1cccc(N2C3=C(C(=O)CCC3)[C@]3(O)C(=O)c4ccccc4[C@]23O)c1 (racemic) | > 100 | > 100 | > 100 | 
16 | Cc1cc(C)cc(N2C3=C(C(=O)CC(C)(C)C3)[C@]3(O)C(=O)c4ccccc4[C@]23O)c1 (racemic) | > 100 | > 100 | > 100 | 
17 | Cc1cccc(N2C3=C(C(=O)CC(C)(C)C3)[C@]3(O)C(=O)c4ccccc4[C@]23O)c1 (racemic) | > 100 | > 100 | > 100 | 
18 | CC1(C)CC(=O)C2=C(C1)N(c1ccc(Br)cc1)[C@@]1(O)c3ccccc3C(=O)[C@@]21O (racemic) | > 100 | > 100 | > 100 | 

Row | Structure (SMILES) | IC50 [1] [µg/mL] | IC50 (LNCaP [3]) [µg/mL] | IC50 [4] [µg/mL] | other results
19 | COc1ccccc1N1C2=C(C(=O)CCC2)[C@]2(O)C(=O)c3ccccc3[C@]12O (racemic) | > 100 | > 100 | > 100 | 
20 | Cc1cc(C)cc(N2C3=C(C(=O)CCC3)[C@]3(O)C(=O)c4ccccc4[C@]23O)c1 (racemic) | > 100 | > 100 | > 100 | 
21 | Cc1cccc(N2C3=C(C(=O)CCC3)[C@]3(O)C(=O)c4ccccc4[C@]23O)c1 (racemic) | > 100 | > 100 | > 100 | 
22 | COc1ccc(N2C3=C(C(=O)CC(C)(C)C3)[C@]3(O)C(=O)c4ccccc4[C@]23O)cc1OC (racemic) | > 100 | > 100 | > 100 | 
23 | Cc1ccc(C)c(N2C3=C(C(=O)CC(C)(C)C3)[C@]3(O)C(=O)c4ccccc4[C@]23O)c1 (racemic) | > 100 | > 100 | > 100 | 
24 | COc1ccccc1N1C2=C(C(=O)CC(C)(C)C2)[C@]2(O)C(=O)c3ccccc3[C@]12O (racemic) | > 100 | > 100 | > 100 | 
25 | Cc1ccc(N2C3=C(C(=O)CC(C)(C)C3)[C@]3(O)C(=O)c4ccccc4[C@]23O)c(C)c1 (racemic) | > 100 | > 100 | > 100 | 
26 | COc1cc(N2C3=C(C(=O)CC(C)(C)C3)[C@]3(O)C(=O)c4ccccc4[C@]23O)cc(OC)c1OC (racemic) | > 100 | > 100 | > 100 | 
27 | CC1(C)CC(=O)C2=C(C1)N(c1ccc(Cl)c(Cl)c1)[C@@]1(O)c3ccccc3C(=O)[C@@]21O (racemic) | 10.7 (≈ 24.1 µM) | 9.57 (≈ 21.5 µM) | 5.96 (≈ 13.4 µM) | inhibition (PC-3 [2]): Dose-dependent effect; inhibition (LNCaP [3]): Dose-dependent effect; inhibition (MAT-Ly-Lu): Dose-dependent effect; inhibition (PC-3 [5]): Active; inhibition (LNCaP [6]): Active; inhibition [7]: Active; Activity [8]: 0%; Activity (LNCaP [9]): 0%; Activity [10]: 6.35%; Ratio [11]: 0; Ratio (LNCaP [12]): 0; Ratio [13]: 0.16
28 | O=C1CCCC2=C1[C@]1(O)C(=O)c3ccccc3[C@]1(O)N2c1ccc(Br)cc1 (racemic) | > 100 | > 100 | > 100 | 
29 | Cc1ccc(C)c(N2C3=C(C(=O)CCC3)[C@]3(O)C(=O)c4ccccc4[C@]23O)c1 (racemic) | > 100 | > 100 | > 100 | 
30 | Cc1ccc(N2C3=C(C(=O)CC(C)(C)C3)[C@]3(O)C(=O)c4ccccc4[C@]23O)cc1 (racemic) | > 100 | > 100 | > 100 | 
31 | Cc1ccc(N2C3=C(C(=O)CC(C)(C)C3)[C@]3(O)C(=O)c4ccccc4[C@]23O)cc1C (racemic) | > 100 | > 100 | > 100 | 
32 | COc1cc(N2C3=C(C(=O)CCC3)[C@]3(O)C(=O)c4ccccc4[C@]23O)cc(OC)c1OC (racemic) | > 100 | > 100 | > 100 | 
33 | Cc1ccc(N2C3=C(C(=O)CCC3)[C@]3(O)C(=O)c4ccccc4[C@]23O)cc1 (racemic) | > 100 | > 100 | > 100 | 
34 | O=C1CCCC2=C1[C@]1(O)C(=O)c3ccccc3[C@]1(O)N2c1ccc(Cl)c(Cl)c1 (racemic) | 47.8 (≈ 115 µM) | 53.9 (≈ 130 µM) | 75.2 (≈ 181 µM) | inhibition (PC-3 [2]): Dose-dependent effect; inhibition (LNCaP [3]): Dose-dependent effect; inhibition (MAT-Ly-Lu): Dose-dependent effect
35 | COc1ccc(N2C3=C(C(=O)CCC3)[C@]3(O)C(=O)c4ccccc4[C@]23O)cc1OC (racemic) | > 100 | > 100 | > 100 | 
